Data published in ChEMBL document CHEMBL1157638, “Fluorescent epigenetic small molecule induces expression of the tumor suppressor ras-association domain family 1A and inhibits human prostate xenograft” (J Med Chem, 2010).

Assays:
Type in all cases: functional
U-251 = assay: Growth inhibition of human U251 cells assessed as cell growth at 1 nM relative to untreated control; details: read-out: Activity
LOX IMVI = assay: Growth inhibition of human LOXIMVI cells assessed as cell growth at 100 nM relative to untreated control; details: read-out: Activity
SF-268 = assay: Growth inhibition of human SF268 cells assessed as cell growth at 100 nM relative to untreated control; details: read-out: Activity
MOLT-4 = assay: Growth inhibition of human MOLT4 cells assessed as cell growth at 1 nM relative to untreated control; details: read-out: Activity
HOP-62 = assay: Growth inhibition of human HOP62 cells assessed as cell growth at 10 uM relative to untreated control; details: read-out: Activity
Outline: (§1)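 Run externally at the National Cancer Institute as a 59-cell-line panel screen, with concentrations up to 100 μM. Growth was scored relative to control, where negative growth or total cell kill was possible. Data are in the Supporting Information.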

M14 = assay: Growth inhibition of human M14 cells assessed as cell growth at 1 nM relative to untreated control; details: read-out: Activity
HCT-116 = assay: Growth inhibition of human HCT116 cells; outline: as §1
K562 = assay: Growth inhibition of human K562 cells assessed as cell growth at 100 nM relative to untreated control; details: read-out: Activity
NCI-H322M = assay: Growth inhibition of human NCI-H322M cells assessed as cell growth at 10 nM relative to untreated control; details: read-out: Activity
ACHN = assay: Growth inhibition of human ACHN cells assessed as cell growth at 100 nM relative to untreated control; details: read-out: Activity
SR = assay: Growth inhibition of human SR cells assessed as cell growth at 1 nM relative to untreated control; details: read-out: Activity

## COc1ccc2c(c1)[nH]c1c(C)c(OS(=O)(=O)c3cccc4c(N(C)C)cccc34)ccc12
U-251
  growth at 0.001 µM: 100%
LOX IMVI
  growth at 0.1 µM: 91%
SF-268
  growth at 0.1 µM: 96%
MOLT-4
  growth at 0.001 µM: 103%
HOP-62
  growth at 10 µM: 35%
M14
  growth at 0.001 µM: 102%
HCT-116
  GI50: 4.38 µM
  TGI: > 100 µM
HCT-116; read-out: LC50 (the source's name)
  CC50: > 100 µM
K562
  growth at 0.1 µM: 91%
NCI-H322M
  growth at 0.01 µM: 94%
ACHN
  growth at 0.1 µM: 97%
SR
  growth at 0.001 µM: 102%
